In brackets after ≈: the same amount, converted by molar mass.

In this experiment the test system is HeLa. In words: Cytostatic activity against human HeLa cells after 72 hrs by FCR-based colorimetric method. To be noted: read-out: ED50 (the source's name). Format: functional. The essentials:
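HeLa cells seeded at 10⁵ cells/mL in Minimal Eagle's medium with 10% fetal calf serum in Leighton tubes at 37 °C; after 2-3 h attachment, compound added as suspension in sterile saline with 0.05% (v/v) Tween 80 (10% of final volume). Incubated 72 h at 37 °C; growth estimated from cell protein by Oyama-Eagle colorimetric method; 6-mercaptopurine positive control.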
As to `CCOC(=O)c1cc(CBr)n([C@@H]2O[C@H](COC(C)=O)[C@@H](OC(C)=O)[C@H](OC(C)=O)[C@H]2OC(C)=O)n1`, the EC50 was found to be 6 µg/mL (≈ 10.7 µM).
The figure for `CCOC(=O)c1cc(CN(CCCl)CCCl)nn1[C@@H]1O[C@H](COC(C)=O)[C@@H](OC(C)=O)[C@H](OC(C)=O)[C@H]1OC(C)=O` is over 100 µg/mL; for `CCOC(=O)c1cc(CBr)nn1[C@@H]1O[C@H](COC(C)=O)[C@@H](OC(C)=O)[C@H](OC(C)=O)[C@H]1OC(C)=O` it is 5 µg/mL (≈ 8.88 µM); for `CC(=O)O[C@@H]1[C@H](OC(C)=O)[C@H](OC(C)=O)CO[C@H]1n1nc(CBr)cc1C(N)=O` it is 3 µg/mL (≈ 6.49 µM).
With `CCOC(=O)c1cc(CBr)nn1[C@@H]1OC[C@@H](OC(C)=O)[C@@H](OC(C)=O)[C@H]1OC(C)=O` the figure was 2 µg/mL (≈ 4.07 µM); with `CCOC(=O)c1cc(CBr)nn1[C@@H]1O[C@H](COC(C)=O)[C@@H](OC(C)=O)[C@H]1OC(C)=O`, 2.5 µg/mL (≈ 5.09 µM).
The figure for `CCOC(=O)c1cc(CN(CCCl)CCCl)nn1[C@@H]1O[C@H](COC(C)=O)[C@@H](OC(C)=O)[C@H]1OC(C)=O` is over 100 µg/mL; for `CC(=O)OC[C@H]1O[C@@H](n2nc(C(N)=O)cc2CBr)[C@H](OC(C)=O)[C@@H]1OC(C)=O` it is 2 µg/mL (≈ 4.33 µM).
As for `CC(=O)OC[C@H]1O[C@@H](n2nc(CBr)cc2C(N)=O)[C@H](OC(C)=O)[C@@H](OC(C)=O)[C@@H]1OC(C)=O`, the EC50 was found to be 4 µg/mL (≈ 7.49 µM).
With `CC(=O)OC[C@H]1O[C@@H](n2nc(CN(CCCl)CCCl)cc2C(N)=O)[C@H](OC(C)=O)[C@@H]1OC(C)=O` the figure was 35 µg/mL (≈ 66.9 µM); with `CC(=O)OC[C@H]1O[C@@H](n2nc(CN(CCCl)CCCl)cc2C(N)=O)[C@H](OC(C)=O)[C@@H](OC(C)=O)[C@@H]1OC(C)=O`, over 100 µg/mL; with `Br.NCc1cc(C(N)=O)n([C@@H]2OC[C@@H](O)[C@@H](O)[C@H]2O)n1`, over 100 µg/mL.
With `Br.NCc1cc(C(N)=O)n([C@@H]2O[C@H](CO)[C@@H](O)[C@H](O)[C@H]2O)n1` the figure was over 100 µg/mL.
On to `Br.NCc1cc(C(N)=O)n([C@@H]2O[C@H](CO)[C@@H](O)[C@H]2O)n1`, for which the EC50 is over 100 µg/mL.
The figure for `CC(=O)O[C@@H]1[C@H](OC(C)=O)[C@H](OC(C)=O)CO[C@H]1n1nc(CN(CCCl)CCCl)cc1C(N)=O` is 50 µg/mL (≈ 95.5 µM); for `CC(=O)OC[C@H]1O[C@@H](n2nc(CBr)cc2C(N)=O)[C@H](OC(C)=O)[C@@H]1OC(C)=O` it is 2 µg/mL (≈ 4.33 µM).
The figure for `CCOC(=O)c1cc(CBr)nn1[C@H]1O[C@H](COC(C)=O)[C@@H](OC(C)=O)[C@H](OC(C)=O)[C@H]1OC(C)=O` is 5 µg/mL (≈ 8.88 µM); for `Sc1ncnc2nc[nH]c12` [MERCAPTOPURINE ANHYDROUS] it is 0.1 µg/mL (≈ 0.657 µM).
With `CCOC(=O)c1cc(CN(CCCl)CCCl)nn1[C@@H]1OC[C@@H](OC(C)=O)[C@@H](OC(C)=O)[C@H]1OC(C)=O` the figure was over 100 µg/mL.

The record behind these values is ChEMBL document CHEMBL3228043, “Alkylating nucleosides. 2. Synthesis and cytostatic activity of bromomethylpyrazole and pyrazole nitrogen mustard nucleosides” (1979).
